pIC50: −log10 of the molar value. The source made the active and inactive calls. No cut-off for these calls is given here.
What was measured:
[1] = Growth inhibition of human Hey-C2 cells after 72 hrs by MTS assay; assay type: functional; conditions: Hey-C2, 72 h
How it was run: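 Hey-C2 ovarian cancer cells grown in RPMI 1640 with 10% fetal calf serum; 2–4,000 cells per well in triplicate, adhered overnight, then exposed to drug for 72 h at 37 °C. MTS reagent (0.05 mg/mL) added for 4 h at 37 °C, absorbance read at 490 nm, normalized to media-alone wells. GI50 is the average of three experiments.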

[2] = molecular target: T1, DNA repair nuclease/redox regulator APEX1 (Homo sapiens, UniProt P27695); assay: Inhibition of Ape1/ref-1 endonuclease activity up to 100 uM
T1 sequence (P27695 whole entry): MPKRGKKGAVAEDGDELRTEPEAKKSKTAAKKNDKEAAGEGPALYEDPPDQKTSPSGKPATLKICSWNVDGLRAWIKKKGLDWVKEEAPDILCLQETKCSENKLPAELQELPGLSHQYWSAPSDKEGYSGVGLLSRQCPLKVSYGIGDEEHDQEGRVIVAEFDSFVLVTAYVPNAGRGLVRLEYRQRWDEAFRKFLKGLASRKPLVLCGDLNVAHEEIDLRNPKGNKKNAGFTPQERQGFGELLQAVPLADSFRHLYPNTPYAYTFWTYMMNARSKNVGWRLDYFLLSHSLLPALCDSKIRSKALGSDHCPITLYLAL

[3] = molecular target: T1, DNA repair nuclease/redox regulator APEX1; assay: Inhibition of Ape1/ref-1 redox activity in presence of 0.02 mM DTT and human Hey-C2 cells nuclear extracts by EMSA; assay type: cell-free
How it was run: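 Purified Ape1 reduced with 1.0 mM DTT at 37 °C for 10 min, then diluted in PBS. Poly(dI-dC) added for 5 min, then HEX-labeled AP-1 consensus duplex (0.1 pmol) for 30 min at room temperature. Final DTT 0.02 mM.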

SMILES | inhibition [2] | pIC50 [3] | GI50 [1] [µM]
C/C(=C\C1=C(Br)C(=O)c2ccccc2C1=O)C(=O)O | – | – | 13
COCC/C(=C\C1=C(C)C(=O)c2ccccc2C1=O)C(=O)O | inactive | – | 30
COCC/C(=C\C1=C(C)C(=O)C(OC)=C(OC)C1=O)C(=O)O | inactive | – | 200
COC1=C(OC)C(=O)C(/C=C(\C)C(=O)O)=C(Cl)C1=O | inactive | 5.52 | 45
COC1=C(OC)C(=O)C(/C=C(\C)C(=O)O)=C(C)C1=O | inactive | – | 130
COCC/C(=C\C1=C(Br)C(=O)c2ccccc2C1=O)C(=O)O | inactive | 6.00 | 25
CCCCCCCCC/C(=C\C1=C(C)C(=O)C(OC)=C(OC)C1=O)C(=O)O [APX-3330] | inactive | – | 35
COC1=C(OC)C(=O)C(/C=C/C(=O)O)=C(C)C1=O | inactive | – | 250
COCC/C(=C\C1=C(Cl)C(=O)c2ccccc2C1=O)C(=O)O | inactive | – | 30
CCCC/C(=C\C1=C(C)C(=O)C(OC)=C(OC)C1=O)C(=O)O | inactive | – | 85
C/C(=C\C1=C(Cl)C(=O)c2ccccc2C1=O)C(=O)NCCO | inactive | 6.00 | 8
O=C(O)CCC1=C(Br)C(=O)c2ccccc2C1=O | inactive | – | 15
CCCCCCCCC/C(=C\C1=C(C)C(=O)C(OC)=C(OC)C1=O)C(=O)NCCO | inactive | – | 35

Now from value to molecule, other results behind:

inhibition [2] | pIC50 [3] | SMILES | GI50 [1] [µM]
inactive | – | C/C(=C\C1=C(F)C(=O)c2ccccc2C1=O)C(=O)O | 50
inactive | – | CSC1=C(/C=C(\C)C(=O)O)C(=O)c2ccccc2C1=O | 30
inactive | 6.00 | COC1=C(/C=C(\C)C(=O)O)C(=O)c2ccccc2C1=O | 40
inactive | – | C/C(=C\C1=C(Cl)C(=O)c2ccccc2C1=O)C(=O)O | 15
inactive | 5.52 | C/C(=C\C1=CC(=O)c2ccccc2C1=O)C(=O)O | 20
inactive | – | CC1=C(/C=C(\C)C(=O)O)C(=O)c2ccccc2C1=O | 45
inactive | 5.70 | C/C(=C/C1=C(Cl)C(=O)c2ccccc2C1=O)C(=O)O | 30

Source: ChEMBL document CHEMBL1156823, “Design and synthesis of novel quinone inhibitors targeted to the redox function of apurinic/apyrimidinic endonuclease 1/redox enhancing factor-1 (Ape1/ref-1)” (J Med Chem, 2010)
